Many of the other results were omitted from the sample, so hits are more common in it than they were.
INS-1E ATP HTS – preserves ATP levels in cytokine-treated INS-1E cells; AID 488910; 20,000 compounds, 0.1% hits; INS-1E cytokine-induced death, ATP luminescence, 48 h; normalised: neutral wells 0, positive control 100; protection from cytokine-induced ATP loss, % at 10 µM;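 active = mean replicate protection from cytokine-induced ATP loss at least 50% and at least 75% of replicates each reaching 50%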
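Test system: INS-1E rat cells | Quantity: 8000 cells per well | Medium: Phenol-red-free RPMI with 5% fetal bovine serum | Reagent: Cytokine cocktail of IFN-γ, TNF-α and IL-1β | Doses: One compound concentration, pin transfer | Timing: 48 h co-treatment, 10 min post-lysis read | Technique: Luminescent ATP assay (CellTiter-Glo)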
T cruzi HTS – intracellular Trypanosoma cruzi inhibition | intracellular Trypanosoma cruzi in host cells, plate reader | activity score (inhibition), % at 5.01 µM | 22,000 compounds, 4.9% hits | AID 651903; in the data active = activity score above about 55%;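 note: parasites and compound incubated about four days before reading; 0% = median of neutral control wells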
A1 apoptosis 2 – A1 inhibition read as caspase activation. MEF A1-2A-BIM cells, caspase-Glo luminescence, 3 h; percent of clofoctol response, DMSO zero. caspase activation, % (no concentration beside the values). 24,000 tested, under 10 active. AID 2465; in the data active = caspase activation above about 5.9%
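System: mouse embryonic fibroblasts co-expressing A1 and BIM (A1-2A-BIM), primed for A1 dependence; amount: 2500 cells/well; doses: 50 nL pinned compound; schedule: cells settled overnight, compound exposure 3 h at 37 °C, 5% CO2; detection: Caspase-Glo 3/7 luminescence, 1 h at room temperature; read-out: Caspase-3/7 activation, seen as rise in luminescence signal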
* hit, by the source's call; . = no result shown.

SMILES	INS-1E ATP HTS	T cruzi HTS	A1 apoptosis 2
Cc1noc(C)c1S(=O)(=O)Nc1ccc2c(c1)CC(=O)N([C@@H](C)CO)C[C@H](C)[C@H](CN(C)Cc1ccc(-c3ccccc3)cc1)O2	-12	19	-1
CCOC(=O)/C=C/c1ccccc1OC	.	.	-3
NC(=O)COc1ccc(/C=N/NC(=O)c2cccc(C(=O)NO)c2)cc1	-6	5	.
COc1ccc(CN(C)C[C@@H]2Oc3ccc(NS(=O)(=O)c4cccs4)cc3CC(=O)N([C@H](C)CO)C[C@H]2C)cc1	4	16	.
O=C(N1CCCCC1)[C@]1(CCS(=O)(=O)c2ccccc2)N=C(c2ccc(OCCCO)cc2)O[C@@H]1c1ccccc1	.	.	-1
COC(=O)CCCCCCC(=O)N/N=C/c1ccccc1O	4	-4	0
C[C@@H]1CN([C@H](C)CO)C(=O)Cc2cc(NC(=O)Nc3ccc4c(c3)OCO4)ccc2O[C@H]1CN(C)Cc1ccc(Oc2ccccc2)cc1	-47	78*	-1
O=C(CCCCC(=O)N/N=C/c1cccc(Br)c1)NO	.	.	-1
COC(=O)CCCCCCC(=O)N/N=C/[C@H](O)[C@@H](O)[C@H](O[C@@H]1O[C@H](CO)[C@H](O)[C@H](O)[C@H]1O)[C@H](O)CO	3	-7	1
COc1ccc(S(=O)(=O)N(C)C[C@@H]2Oc3c(NC(=O)NC4CCCCC4)cccc3C(=O)N([C@@H](C)CO)C[C@H]2C)cc1	6	13	0
C[C@H]1CN([C@@H](C)CO)C(=O)c2cc(NC(=O)Nc3cccc4ccccc34)ccc2O[C@H]1CN(C)Cc1ccc(Cl)c(Cl)c1	.	48	-1
C[C@@H]1CCCCO[C@@H](CN(C)Cc2ccc(C(F)(F)F)cc2)[C@@H](C)CN([C@H](C)CO)C(=O)c2cc(NC(=O)c3ccccc3)ccc2O1	-11	63*	.
C[C@H](CO)N1C[C@H](C)[C@H](CN(C)C)Oc2ncc(-c3cccc(C(F)(F)F)c3)cc2C1=O	.	81*	1
COC(=O)CCCCCCC(=O)N/N=C/[C@H](O)[C@H](O)[C@@H](O)[C@@H](O)CO	-9	-10	0
COc1ccc(/C=N/NC(=O)CCCCCCC(=O)O)c(O)c1	14	-18	.
C[C@H](CO)N1C[C@H](C)[C@@H](CN(C)C(=O)Nc2ccc(F)cc2)Oc2c(NC(=O)c3nc4ccccc4s3)cccc2C1=O	-2	-6	0
C[C@@H]1CN([C@@H](C)CO)C(=O)c2cc(NC(=O)Nc3ccc(C(F)(F)F)cc3)ccc2O[C@H]1CN(C)S(=O)(=O)c1ccccc1	-28	68*	1
Cc1ccccc1/C=N/NC(=O)CCCCCCC(=O)Nc1ccccc1O	1	5	2
C[C@H]1CN([C@@H](C)CO)C(=O)c2cccc(NS(=O)(=O)c3ccc(F)cc3)c2O[C@@H]1CN(C)Cc1ccc(-c2ccccc2)cc1	-7	18	0
C[C@@H]1CN([C@H](C)CO)C(=O)Cc2cc(N(C)C)ccc2O[C@H]1CN(C)Cc1ccc(C(=O)Nc2ccccc2N)cc1	18	69*	.
C[C@@H]1CCCCO[C@H](CN(C)C(=O)Cc2ccccc2)[C@@H](C)CN([C@H](C)CO)C(=O)c2cc(NC(=O)NC3CCCCC3)ccc2O1	15	-20	1
C[C@H](CO)N1C[C@H](C)[C@H](CN(C)C)Oc2ncc(-c3cccc(F)c3)cc2C1=O	.	71*	.
O=C(N/N=C/c1ccc(-n2ccnc2)cc1)c1ccccc1O	-34	6	.
[N-]=[N+]=NCC(=O)N1CCC2(CC1)C(=O)NCN2c1ccccc1	.	.	1
C[C@H](CO)N1C[C@H](C)[C@H](CN(C)Cc2ccc(C(=O)Nc3ccccc3N)cc2)Oc2c(NC(=O)Nc3cccc4ccccc34)cccc2C1=O	.	.	0
SMILES	INS-1E ATP HTS	T cruzi HTS	A1 apoptosis 2
COc1ccc(CN(C)C[C@@H]2Oc3c(NC(=O)c4nc5ccccc5s4)cccc3C(=O)N([C@H](C)CO)C[C@H]2C)cc1	-18	57*	-1
C[C@H]1CN([C@@H](C)CO)C(=O)c2cccc(NC(=O)NC3CCCCC3)c2O[C@@H]1CN(C)C(=O)Nc1ccc(C(F)(F)F)cc1	-34	29	0
C[C@@H]1CN([C@@H](C)CO)C(=O)c2cccc(NC(=O)c3nc4ccccc4s3)c2O[C@H]1CN(C)C(=O)Nc1ccc(F)cc1	1	-2	1
Cc1ncc(CO)c(/C=N/NC(=O)CCCCCC(=O)Nc2ccccc2O)c1O	.	.	-1
COCCOC(=O)N1C(=O)[C@@]2(c3cc(C#CC4=CCCCC4)ccc31)[C@H](c1ccc(O)cc1)N1[C@H](c3ccccc3)[C@H](c3ccccc3)OC(=O)[C@H]1[C@@H]2C(=O)NC[C@H](O)c1ccccc1	.	.	0
C[C@@H]1CCCCO[C@H](CN(C)Cc2ccc(Cl)c(Cl)c2)[C@@H](C)CN([C@@H](C)CO)C(=O)c2cc(NC(=O)NC3CCCCC3)ccc2O1	.	.	0
C[C@H]1CN([C@@H](C)CO)C(=O)Cc2cc(NC(=O)CCC(F)(F)F)ccc2O[C@@H]1CN(C)Cc1ccc(-c2ccccc2)cc1	-53	60*	.
C[C@@H]1CN([C@H](C)CO)C(=O)c2cccc(NC(=O)c3ccncc3)c2O[C@H]1CN(C)Cc1ccc(C(=O)Nc2ccccc2N)cc1	0	9	0
C[C@@H]1CN([C@@H](C)CO)C(=O)Cc2cc(NS(=O)(=O)c3cccs3)ccc2O[C@@H]1CN(C)Cc1ccc(Oc2ccccc2)cc1	-20	63*	.
O=C1C2(CO)C=C(Br)[C@H](C[C@@H]2c2ccccc2)[C@@]12CO2	.	.	1
C[C@@H]1CN([C@@H](C)CO)C(=O)c2cccc(NC(=O)c3ccncc3)c2O[C@H]1CN(C)Cc1ccc(C(=O)O)cc1	11	-23	0
C[C@@H]1CCCCO[C@H](CN(C)S(=O)(=O)c2cccs2)[C@@H](C)CN([C@H](C)CO)C(=O)c2cc(NC(=O)Nc3ccc(C(F)(F)F)cc3)ccc2O1	-15	62*	.
COC(=O)CCCCCCC(=O)N/N=C/CCC1CCCCC1	4	1	1
C[C@@H]1CCCCO[C@H](CN(C)Cc2ccc(C(F)(F)F)cc2)[C@@H](C)CN([C@H](C)CO)C(=O)c2cc(NS(=O)(=O)c3ccc(F)cc3)ccc2O1	-10	56*	0
COc1cc(Br)c(/C=N/NC(=O)c2cccc(C(=O)NO)c2)cc1OC	-5	-3	2
C[C@@H]1CN([C@@H](C)CO)C(=O)c2cccc(NC(=O)C3CC3)c2O[C@H]1CN(C)Cc1ccc(C(=O)Nc2ccccc2N)cc1	-10	38	0
COc1cccc(/C=C2\SC(=S)N(CCCC(=O)O)C2=O)c1	.	.	-2
COCCOC(=O)N1C(=O)[C@@]2(c3cc(C#CC4=CCCCC4)ccc31)[C@H](C(N)=O)[C@H]1C(=O)O[C@H](c3ccccc3)[C@H](c3ccccc3)N1[C@@H]2c1ccccc1OCCO	.	.	0
C[C@H]1CN([C@@H](C)CO)C(=O)Cc2cc(NC(=O)Nc3ccc(C(F)(F)F)cc3)ccc2O[C@@H]1CN(C)S(=O)(=O)c1ccccc1	8	-5	0
C[C@@H]1CN([C@H](C)CO)C(=O)Cc2cc(NC(=O)Nc3ccc(C(F)(F)F)cc3)ccc2O[C@H]1CN(C)Cc1ccc(C(F)(F)F)cc1	-1	81*	0
Cc1cccc(CN(C)C[C@@H]2Oc3ncc(-c4cc5ccccc5o4)cc3C(=O)N([C@H](C)CO)C[C@@H]2C)c1	.	70*	0

Screens (PubChem)
